ChEMBL document CHEMBL1157526, “Development of novel beta-amyloid probes based on 3,5-diphenyl-1,2,4-oxadiazole” (Bioorg Med Chem, 2008)

Legend:
[1] = Displacement of [125I]IMPY from amyloid beta (1-42) aggregates
Procedure, shortened: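 Synthetic Aβ(1–42) dissolved at 0.25 mg/mL in 10 mM sodium phosphate, 1 mM EDTA, pH 7.4, aggregated 42 h at 37 °C with gentle constant shaking. Competition against [125I]IMPY (2200 Ci/mmol, >95% radiochemical purity). Filter-bound radioactivity gamma-counted, specific binding under 15% of total. IC50 from displacement curves, Ki by Cheng-Prusoff. Mean ± SEM of 3–6 independent experiments.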

Blood [2] = assay: Biodistribution in ddY mouse blood at 0.5 uCi, iv after 10 mins; assay type: ADME, organism-based; conditions: in vivo
Procedure, shortened: (§1)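 Normal male-unspecified ddY mice (5-week-old, 22–25 g) given radioiodinated ligand by tail-vein injection, killed at set times post-injection. Organs removed and weighed, radioactivity counted in a gamma counter. Expressed as % injected dose per gram, stomach as % injected dose per organ. Mean (s.d.) of 3–5 animals per time point.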

Heart [3] = assay: Biodistribution in ddY mouse heart at 0.5 uCi, iv after 10 mins; assay type: ADME, organism-based; conditions: in vivo; procedure, shortened: as §1
Intestine [4] = assay: Biodistribution in ddY mouse intestine at 0.5 uCi, iv after 30 mins; assay type: ADME, organism-based; conditions: in vivo, 0.5 h; procedure, shortened: as §1
Intestine [5] = assay: Biodistribution in ddY mouse intestine at 0.5 uCi, iv after 10 mins; assay type: ADME, organism-based; conditions: in vivo; procedure, shortened: as §1
Intestine [6] = assay: Biodistribution in ddY mouse intestine at 0.5 uCi, iv after 2 mins; assay type: ADME, organism-based; conditions: in vivo; procedure, shortened: as §1
Kidney [7] = assay: Biodistribution in ddY mouse kidney at 0.5 uCi, iv after 2 mins; assay type: ADME, organism-based; conditions: in vivo; procedure, shortened: as §1
Intestine [8] = assay: Biodistribution in ddY mouse intestine at 0.5 uCi, iv after 60 mins; assay type: ADME, organism-based; conditions: in vivo, 1 h; procedure, shortened: as §1
Brain [9] = assay: Biodistribution in ddY mouse brain at 0.5 uCi, iv after 60 mins; assay type: ADME, organism-based; conditions: in vivo, 1 h; procedure, shortened: as §1
Pancreas [10] = assay: Biodistribution in ddY mouse pancreas at 0.5 uCi, iv after 60 mins; assay type: ADME, organism-based; conditions: in vivo, 1 h; procedure, shortened: as §1
Heart [11] = assay: Biodistribution in ddY mouse heart at 0.5 uCi, iv after 60 mins; assay type: ADME, organism-based; conditions: in vivo, 1 h; procedure, shortened: as §1
Liver [12] = assay: Biodistribution in ddY mouse liver at 0.5 uCi, iv after 60 mins; assay type: ADME, organism-based; conditions: in vivo, 1 h; procedure, shortened: as §1
Pancreas [13] = assay: Biodistribution in ddY mouse pancreas at 0.5 uCi, iv after 2 mins; assay type: ADME, organism-based; conditions: in vivo; procedure, shortened: as §1
Pancreas [14] = assay: Biodistribution in ddY mouse pancreas at 0.5 uCi, iv after 10 mins; assay type: ADME, organism-based; conditions: in vivo; procedure, shortened: as §1
Kidney [15] = assay: Biodistribution in ddY mouse kidney at 0.5 uCi, iv after 60 mins; assay type: ADME, organism-based; conditions: in vivo, 1 h; procedure, shortened: as §1
Spleen [16] = assay: Biodistribution in ddY mouse spleen at 0.5 uCi, iv after 2 mins; assay type: ADME, organism-based; conditions: in vivo; procedure, shortened: as §1
Spleen [17] = assay: Biodistribution in ddY mouse spleen at 0.5 uCi, iv after 60 mins; assay type: ADME, organism-based; conditions: in vivo, 1 h; procedure, shortened: as §1
Stomach [18] = assay: Biodistribution in ddY mouse stomach at 0.5 uCi, iv after 2 mins; assay type: ADME, organism-based; conditions: in vivo; procedure, shortened: as §1
Liver [19] = assay: Biodistribution in ddY mouse liver at 0.5 uCi, iv after 2 mins; assay type: ADME, organism-based; conditions: in vivo; procedure, shortened: as §1
Blood [20] = assay: Biodistribution in ddY mouse blood at 0.5 uCi, iv after 2 mins; assay type: ADME, organism-based; conditions: in vivo; procedure, shortened: as §1
Liver [21] = assay: Biodistribution in ddY mouse liver at 0.5 uCi, iv after 10 mins; assay type: ADME, organism-based; conditions: in vivo; procedure, shortened: as §1
Blood [22] = assay: Biodistribution in ddY mouse blood at 0.5 uCi, iv after 30 mins; assay type: ADME, organism-based; conditions: in vivo, 0.5 h; procedure, shortened: as §1
Liver [23] = assay: Biodistribution in ddY mouse liver at 0.5 uCi, iv after 30 mins; assay type: ADME, organism-based; conditions: in vivo, 0.5 h; procedure, shortened: as §1
Blood [24] = assay: Biodistribution in ddY mouse blood at 0.5 uCi, iv after 60 mins; assay type: ADME, organism-based; conditions: in vivo, 1 h; procedure, shortened: as §1
Stomach [25] = assay: Biodistribution in ddY mouse stomach at 0.5 uCi, iv after 30 mins; assay type: ADME, organism-based; conditions: in vivo, 0.5 h; procedure, shortened: as §1
Brain [26] = assay: Biodistribution in ddY mouse brain at 0.5 uCi, iv after 10 mins; assay type: ADME, organism-based; conditions: in vivo; procedure, shortened: as §1
Pancreas [27] = assay: Biodistribution in ddY mouse pancreas at 0.5 uCi, iv after 30 mins; assay type: ADME, organism-based; conditions: in vivo, 0.5 h; procedure, shortened: as §1
Stomach [28] = assay: Biodistribution in ddY mouse stomach at 0.5 uCi, iv after 10 mins; assay type: ADME, organism-based; conditions: in vivo; procedure, shortened: as §1
Brain [29] = assay: Biodistribution in ddY mouse brain at 0.5 uCi, iv after 30 mins; assay type: ADME, organism-based; conditions: in vivo, 0.5 h; procedure, shortened: as §1
Kidney [30] = assay: Biodistribution in ddY mouse kidney at 0.5 uCi, iv after 10 mins; assay type: ADME, organism-based; conditions: in vivo; procedure, shortened: as §1
Heart [31] = assay: Biodistribution in ddY mouse heart at 0.5 uCi, iv after 30 mins; assay type: ADME, organism-based; conditions: in vivo, 0.5 h; procedure, shortened: as §1
Spleen [32] = assay: Biodistribution in ddY mouse spleen at 0.5 uCi, iv after 30 mins; assay type: ADME, organism-based; conditions: in vivo, 0.5 h; procedure, shortened: as §1
Spleen [33] = assay: Biodistribution in ddY mouse spleen at 0.5 uCi, iv after 10 mins; assay type: ADME, organism-based; conditions: in vivo; procedure, shortened: as §1
Heart [34] = assay: Biodistribution in ddY mouse heart at 0.5 uCi, iv after 2 mins; assay type: ADME, organism-based; conditions: in vivo; procedure, shortened: as §1
Brain [35] = assay: Biodistribution in ddY mouse brain at 0.5 uCi, iv after 2 mins; assay type: ADME, organism-based; conditions: in vivo; procedure, shortened: as §1
Kidney [36] = assay: Biodistribution in ddY mouse kidney at 0.5 uCi, iv after 30 mins; assay type: ADME, organism-based; conditions: in vivo, 0.5 h; procedure, shortened: as §1
Stomach [37] = assay: Biodistribution in ddY mouse stomach at 0.5 uCi, iv after 60 mins; assay type: ADME, organism-based; conditions: in vivo, 1 h; procedure, shortened: as §1

Compound: CNc1ccc(-c2nc(-c3ccc(I)cc3)no2)cc1
- Ki [1]: 14.3 nM

Compound: CNc1ccc(-c2nc(-c3ccc([125I])cc3)no2)cc1
- Drug uptake (Blood [2]): 1.84 % ID/g
- Drug uptake (Heart [3]): 3.05 % ID/g
- Drug uptake (Intestine [4]): 5.67 % ID/g
- Drug uptake (Intestine [5]): 2.83 % ID/g
- Drug uptake (Intestine [6]): 1.36 % ID/g
- Drug uptake (Kidney [7]): 9.53 % ID/g
- Drug uptake (Intestine [8]): 8.46 % ID/g
- Drug uptake (Brain [9]): 2.7 % ID/g
- Drug uptake (Pancreas [10]): 1.88 % ID/g
- Drug uptake (Heart [11]): 1.27 % ID/g
- Drug uptake (Liver [12]): 7.3 % ID/g
- Drug uptake (Pancreas [13]): 3.34 % ID/g
- Drug uptake (Pancreas [14]): 3.91 % ID/g
- Drug uptake (Kidney [15]): 3.02 % ID/g
- Drug uptake (Spleen [16]): 4.58 % ID/g
- Drug uptake (Spleen [17]): 2.14 % ID/g
- Drug uptake (Stomach [18]): 1.08 % ID/organ
- Drug uptake (Liver [19]): 14.62 % ID/g
- Drug uptake (Blood [20]): 3.54 % ID/g
- Drug uptake (Liver [21]): 12.37 % ID/g
- Drug uptake (Blood [22]): 1.52 % ID/g
- Drug uptake (Liver [23]): 8.53 % ID/g
- Drug uptake (Blood [24]): 1.54 % ID/g
- Drug uptake (Stomach [25]): 4.89 % ID/organ
- Drug uptake (Brain [26]): 1.98 % ID/g
- Drug uptake (Pancreas [27]): 3.06 % ID/g
- Drug uptake (Stomach [28]): 2.32 % ID/organ
- Drug uptake (Brain [29]): 2.56 % ID/g
- Drug uptake (Kidney [30]): 5.3 % ID/g
- Drug uptake (Heart [31]): 1.68 % ID/g
- Drug uptake (Spleen [32]): 2.84 % ID/g
- Drug uptake (Spleen [33]): 4.7 % ID/g
- Drug uptake (Heart [34]): 9.51 % ID/g
- Drug uptake (Brain [35]): 1.44 % ID/g
- Drug uptake (Kidney [36]): 3.39 % ID/g
- Drug uptake (Stomach [37]): 7.38 % ID/organ

Compound: Oc1ccc(-c2nc(-c3ccc(I)cc3)no2)cc1
- Ki [1]: 47.1 nM

Compound: CN(C)c1ccc(-c2nc(-c3ccc(I)cc3)no2)cc1
- Ki [1]: 15.4 nM
